Screening data: PubChem, several laboratories
This excerpt belongs to a sample that is enriched for hits.
XBP1 UPR activ: activators of adaptive XBP1 UPR arm, primary screen, cell-based, CHO-XBP1 luciferase reporter, luminescence, uHTS | IRE1-XBP1 UPR activation; percent of tunicamycin response, DMSO as zero | actives 0.33% (n = 330,000) | activation, % at 20 µM;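 active = versus positive control, 20 µM dose yields 30% or more activation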
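Material: IRE1-XBP1 luciferase reporter CHO line / Quantity: one thousand reporter cells per well / Buffer or medium: F12 with 10% serum / Compound: 20 µM single concentration, DMSO 1% / Times: 6 h treatment, 37 °C / Detection: Steady-Glo luciferase glow luminescence, 10 min after reagent addition / Benchmarks: tunicamycin high, DMSO low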
L major viab: Leishmania major promastigote growth inhibition, primary screen | Leishmania major promastigotes, resazurin fluorescence viability | inhibition, % at 10 µM | actives 9% (n = 200,000) | AID 1063, 2008; in the data active = inhibition above about 50%;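 also: promastigotes grown with compound for 44 hours at 28 °C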
CHOP inhibitor: inhibitors of CHOP promoter induction, primary screen, cell-based, unfolded protein response, luciferase reporter; CHO-K1 CHOP-promoter luciferase, tunicamycin-induced, 15-18 h; inhibition, % at 10 µM; actives 3.8% (n = 220,000);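 active = compounds that reduced the stress-induced luciferase reporter signal by more than about 70% of percent inhibition, limit read from the data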
Dynein cargo inh: inhibitors of GR-EGFP nuclear translocation, primary screen, dynein cargo transport inhibitor project, imaging, high-content, 3617.4 mouse cells; AID 1381, 2008; actives 0.47% (n = 220,000); test concentration mostly 20 µM; stimulated with dexamethasone, 1 µM; stronger effect = lower value; z-score, hits read low;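 active = plate z-score of nuclear minus cytoplasmic receptor signal below a set negative limit, without overly bright fluorescence or cell loss, cut at about -3.5 in these data, passing the limit was not always enough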;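 also: z-score of nuclear minus cytoplasmic ring GR-EGFP intensity difference per well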
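Also added – dexamethasone, 1.0 µM final · Buffer or medium – tet-free, stripped-serum medium · Schedule – induction 48 h, compound 1 h, agonist 30 min · Detection – formaldehyde fixation, Hoechst nuclear stain, 10x automated fluorescence imaging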
CHOP UPR activ: activators of apoptotic CHOP UPR arm, primary screen, cell-based, CHO-CHOP luciferase reporter, luminescence, uHTS; AID 449763, 2010; UPR activation; percent of tunicamycin response over DMSO baseline; activation, % at 10 µM; actives 0.34% (n = 330,000);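 active = at 10 µM dose, activation of 40% or more, normalized to positive control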
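Evaluation: % reporter activation, DMSO baseline versus tunicamycin full activation; System: CHO-CHOP luciferase reporter cell line; Input: 500 cells/well; Incubation: 6 h compound treatment, 37 °C; Measured by: Steady-Glo luciferase luminescence; Dosing: one dose, 10 µM in 0.5% DMSO; Buffer or medium: F12 medium, 10% FBS; Benchmarks: positive tunicamycin 10 µg/mL, negative DMSO alone.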
T cruzi repl: inhibitors of intracellular T. cruzi growth, primary screen, luminescence, NIH3T3 host cells; T. cruzi beta-gal in NIH3T3, 90 h; inhibition, % (test concentration not listed); actives 1.4% (n = 300,000);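 active = mean inhibition across valid replicates above about 55%, limit read from the data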;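 also: signal also drops with host cell toxicity which is not excluded here; higher percent means less beta-gal luminescence so fewer parasites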
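Material: NIH/3T3 host cells with β-galactosidase reporter T. cruzi; Input: 5,000 host fibroblasts per well; Medium: DMEM, 2% fetal bovine serum; Compound: 50 nL DMSO compound solution per well; Schedule: 3 h host attachment, then at least 90 h co-culture; Detection: luminescent β-galactosidase signal after 60 min lysis.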
Of the large screens only hits and unclear results are named; the others gave an inactive call.

CC(C)CC(NS(=O)(=O)c1ccc2c(c1)oc(=O)n2C)C(=O)N1CC=C(c2ccccc2)CC1 (stereo not drawn)	L major viab 86 (no result: T cruzi repl)
CCc1ccc(-c2nc(NC(=O)c3ccc(OCC(=O)Nc4ccc(F)cc4)c(OC)c3)sc2C)cc1	none
CCn1ccc(C(=O)Nc2ccc3c(c2)CCC3)n1	none (no result: L major viab, CHOP inhibitor, Dynein cargo inh)
COc1cc(CNC2CCCCCCC2)cc(Br)c1OCC#N	L major viab 75
COc1ccc(-c2cc(-c3ccc(Br)cc3)nc3ncnn23)cc1OC	CHOP inhibitor 79
COc1ccccc1Cn1c(=S)[nH]c2ccc(F)cc2c1=O	none (no result: L major viab, CHOP inhibitor, Dynein cargo inh)
CC(=O)Nc1ccc2[nH]c3ccccc3c2c1	none
CCOC(=O)C1(Cc2ccccc2)CCN(Cc2cc(OC)c3c(c2)OCO3)CC1	L major viab 91
O=C(Nc1cc(Sc2ccccn2)cc([N+](=O)[O-])c1)c1cccc(Cl)c1	T cruzi repl 59
Cc1[nH]n2c(=O)c3c(nc2c1-c1ccccc1)CCCC3	L major viab 99
O=C(C[C@@H]1C/C=C\CC[C@H](Cc2ccc(F)cc2)C(=O)OC[C@@H]2CCCN2C1=O)N[C@H](CO)Cc1ccccc1	none (no result: L major viab, CHOP inhibitor, Dynein cargo inh, T cruzi repl)
CCc1cccc(NC(=O)C2CCCN2S(=O)(=O)c2ccc3c(c2)CC(C)N3C(C)=O)c1 (stereo not drawn)	none (no result: L major viab, CHOP inhibitor, Dynein cargo inh)
CC1CCN(C(=S)Nc2ccc(SC(F)F)cc2)CC1	L major viab 72
O=C(c1ccccc1)N1CCN(Cc2cccc(Oc3ccccc3)c2)CC1	none
Nc1ncnc2c1ncn2[C@@H]1O[C@H](CNCc2ccccc2OCC(=O)N2CCCCC2)[C@@H](O)[C@H]1O	none (no result: L major viab, CHOP inhibitor, Dynein cargo inh, T cruzi repl)
O=C(CN1CCN(c2ccc(F)cc2)CC1)N1CCOCC1	none
NC(=S)N/N=C/c1ccc(C(F)(F)F)cc1	L major viab 70
OCCC1CN(C2CCC2)CCN1Cc1ccc(F)c(F)c1 (stereo not drawn)	none (no result: L major viab, CHOP inhibitor, Dynein cargo inh)
Oc1c(N=NC(=S)Nc2ccccc2F)c2ccccc2n1Cc1cccc(Cl)c1	L major viab 83.0, T cruzi repl 57.4
CN(C)CCCNC(=O)c1cc(C(=O)c2cccc(Cl)c2Cl)c[nH]1	none (no result: L major viab, CHOP inhibitor, Dynein cargo inh)
Cc1cccc(-n2c(SCc3cc(=O)n4c(C)cccc4n3)nc3[nH]ncc3c2=O)c1	L major viab 96.5
O=C(Cn1cc([N+](=O)[O-])nc1[N+](=O)[O-])N1CCN(c2ccccc2)CC1	L major viab 100
CNc1ccc(Oc2nc([N+](=O)[O-])nn2C)cc1	T cruzi repl 69
O=C(NC12CC3CC(CC(C3)C1)C2)N(Cc1ccccc1)Cc1ccncc1	L major viab 55
c1ccc2c(c1)nc(N1CCOCC1)c1ccccc12	none
O=c1[nH]c(-c2ccccn2)nc2ccccc12	none
CC(=NCCc1c(C)[nH]c2ccc(OCc3ccccc3)cc12)C1=C(O)CC(c2ccccc2)CC1=O (stereo not drawn)	T cruzi repl 58
CCN1CCN(S(=O)(=O)c2ccc(Cl)c(C(=O)NCc3nc4ccccc4[nH]3)c2)CC1	none (no result: L major viab, CHOP inhibitor, Dynein cargo inh, T cruzi repl)
COc1cc(NC(=S)NCCC(c2ccccc2)c2ccccc2)cc(OC)c1	T cruzi repl 61.6
O=C(Cc1cccc(NC(=O)C2CCCN(C(=O)C3CCC3)C2)c1)Nc1cccc(C(=O)N2CCCC2)c1 (stereo not drawn)	none (no result: L major viab, CHOP inhibitor, Dynein cargo inh, T cruzi repl)
CCN(CC)c1ccc2c(C)c(CN3CCOCC3)c(=O)oc2c1	L major viab 100.2
Cc1cc(O)c(/C=N/Nc2ccc(F)cc2)c(=O)o1	L major viab 70.3
O=C(NCc1ccccc1)c1ccc(C(=O)N(C2CCCCC2)C2CCCCC2)cc1	T cruzi repl 61
COc1cccc(C2NC(=O)c3ccccc3O2)c1OCc1ccccc1F (stereo not drawn)	L major viab 84
CC(C)c1nnc(NC(=O)C2CCN(C(=O)Nc3ccccc3)CC2)s1	none (no result: L major viab, CHOP inhibitor, Dynein cargo inh)
CC1CCN(CC(=O)Nc2cccc(C(=O)Nc3cccc(C(F)(F)F)c3)c2)CC1	L major viab 82
COc1cc(C(=O)OCC(=O)N2CCC(Cc3ccccc3)CC2)cc(OC)c1OC	none (no result: L major viab, CHOP inhibitor, Dynein cargo inh)
OC(COCC1COc2ccccc2O1)CN1CCCCC1 (stereo not drawn)	none
Clc1ccc(OCCCN2CCCCC2)c(Br)c1	L major viab 99
COc1ccc(-c2noc(CCCc3ccccc3)n2)cc1OC	CHOP inhibitor 72
O=C(NCc1n[nH]c(=S)n1-c1ccccc1)c1ccc(S(=O)(=O)N2CCOCC2)cc1	none
Cc1ccc(S(=O)(=O)NCCC(=O)Nc2cccc(Cl)c2)cc1	L major viab 52
CCOC(=O)c1ccc(NNC(=O)CC)c([N+](=O)[O-])c1	none
O=S(=O)(/C=C/c1ccccc1)N1CCN(Cc2ccc3c(c2)OCO3)CC1	L major viab 85
Cc1ccc2cc(CN(Cc3nnnn3Cc3ccco3)CC3CCCO3)c(=O)[nH]c2c1C (stereo not drawn)	none
CCOc1ccc(S(=O)(=O)NCc2ccc(OC)cc2)c2cccnc12	L major viab 90
O=C(/C=C/c1c(F)cccc1Cl)Nc1ccncc1	none
COC(=O)C1=CN(C(C)C)C=C(C(=O)OC)C1c1cccc(OC)c1	none
Cc1cccc(NC(=O)CS(=O)CC(=O)Nc2cnc3ccccc3c2)c1C (stereo not drawn)	none (no result: L major viab, CHOP inhibitor, Dynein cargo inh)
COc1cc(NS(=O)(=O)c2c(C(=O)N3CCOCC3)c(C)n(C)c2C)cc(OC)c1OC	none (no result: L major viab, CHOP inhibitor, Dynein cargo inh)
Cc1ccc(NC(=O)COC(=O)C2(C)CC2(Cl)Cl)cc1S(=O)(=O)N1CCOCC1 (stereo not drawn)	none (no result: L major viab, CHOP inhibitor, Dynein cargo inh, T cruzi repl)
S=C(NCCSCc1c(Cl)cccc1Cl)Nc1ccccc1	T cruzi repl 56
O=C(COC(=O)c1n[nH]c2ccccc12)Nc1ccc(Cl)cc1[N+](=O)[O-]	none
Cc1ccc(C)c2c1cc(C)c1nnc(SCC(=O)NCc3ccc4c(c3)OCO4)n12	L major viab 70.3
CC(C)Cc1cc(CN2CCC(CO)(Cc3ccccc3)CC2)[nH]n1	none (no result: L major viab)
c1ccc(-c2nn3c(-c4ccccc4)nnc3s2)cc1	none
COc1ccc(OC)c(NC(=O)NNC(=O)COc2ccc(F)cc2F)c1	none (no result: L major viab, CHOP inhibitor, Dynein cargo inh)
COc1cc2oc(=O)cc(-c3ccc(-c4ccc(CO)cc4)cc3)c2c(OC)c1OC	none (no result: L major viab, CHOP inhibitor, Dynein cargo inh, T cruzi repl)
CCN1CCCC1CNc1ncnc2c1[nH]c1ccc(Cl)cc12 (stereo not drawn)	L major viab 96
